Assay results reported in PubChem BioAssay.
The other results are listed elsewhere or left out. Records with an inconclusive call do not appear. A number with no mark means an inactive call. Calls of active or inactive are those of the source.

How the values were obtained:
[1] = biological target: Solute carrier family 12 member 5 (Homo sapiens) (UniProt Q9H2X9); experiment: retest of KCC2 transport modulators without sodium – cell-based, HEK293 KCC2, thallium flux, secondary assay, confirmation (AID 1713); details: FluoZin2 fluorescence, at 10 µM, active compounds read high
Solute carrier family 12 member 5 (Homo sapiens), sequence (Q9H2X9 whole entry, looked up): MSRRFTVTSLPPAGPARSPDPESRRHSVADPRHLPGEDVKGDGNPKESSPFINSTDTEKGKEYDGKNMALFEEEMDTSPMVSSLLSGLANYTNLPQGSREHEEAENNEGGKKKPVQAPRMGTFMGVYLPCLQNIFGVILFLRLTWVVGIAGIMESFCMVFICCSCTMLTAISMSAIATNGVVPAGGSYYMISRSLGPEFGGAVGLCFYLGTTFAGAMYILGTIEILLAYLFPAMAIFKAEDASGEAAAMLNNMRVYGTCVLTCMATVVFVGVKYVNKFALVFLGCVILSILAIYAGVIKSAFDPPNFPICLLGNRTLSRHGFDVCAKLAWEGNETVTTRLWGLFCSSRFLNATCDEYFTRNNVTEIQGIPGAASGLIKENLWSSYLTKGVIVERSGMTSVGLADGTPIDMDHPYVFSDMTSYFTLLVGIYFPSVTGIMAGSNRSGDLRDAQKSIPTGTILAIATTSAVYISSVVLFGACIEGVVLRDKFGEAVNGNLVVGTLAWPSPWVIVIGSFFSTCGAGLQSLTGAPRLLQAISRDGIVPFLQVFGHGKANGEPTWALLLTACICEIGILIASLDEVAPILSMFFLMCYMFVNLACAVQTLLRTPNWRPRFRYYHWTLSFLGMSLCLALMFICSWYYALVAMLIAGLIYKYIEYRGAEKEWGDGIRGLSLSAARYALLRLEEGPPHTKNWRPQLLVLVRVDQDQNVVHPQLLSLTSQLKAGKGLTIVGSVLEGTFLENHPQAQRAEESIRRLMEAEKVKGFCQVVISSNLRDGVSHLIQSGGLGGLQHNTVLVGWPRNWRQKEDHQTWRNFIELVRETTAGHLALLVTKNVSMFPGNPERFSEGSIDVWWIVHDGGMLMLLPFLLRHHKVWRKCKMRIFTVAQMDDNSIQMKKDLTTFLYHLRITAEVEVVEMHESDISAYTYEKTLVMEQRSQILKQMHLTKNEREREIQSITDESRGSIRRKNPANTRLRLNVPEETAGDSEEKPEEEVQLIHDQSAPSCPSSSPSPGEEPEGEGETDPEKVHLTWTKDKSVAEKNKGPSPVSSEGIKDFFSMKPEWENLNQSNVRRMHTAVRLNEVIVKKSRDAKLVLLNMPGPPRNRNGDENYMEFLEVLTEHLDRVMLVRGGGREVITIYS
Method in brief: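 Evaluation: F/F0 slope over 10–20 s post-thallium, baseline-normalized / Material: KCC2-expressing HEK cells / Detection: FluoZin2 fluorescence, 480/540 nm, 1 Hz / Times: 48 min dye loading / Medium: Sodium-free N-methylglucamine chloride buffer / Compound: 10 µM single dose, 0.1% DMSO / Control set: bumetanide and DMSO controls / Probe or stimulus: thallium sulfate stimulus buffer at pH 7.3 / Repeats: duplicates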

PubChem AID 1714 = details: HEK293-KCC2 + bumetanide/ouabain, thallium flux FluoZin2; at 10 µM; active compounds read high
Method in brief: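 Test system: HEK cells expressing the K-Cl cotransporter KCC2 | Compound: One dose, 10 µM, 0.1% DMSO | Replication: Duplicates | Evaluation: Normalized thallium flux slope | Detection: FluoZin2-AM (0.5 µM) fluorescence, 480 nm ex/540 nm em, 1 Hz kinetic imaging | Incubation: Overnight culture 37 °C, dye loading 48 min | Reagent: Thallium stimulus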

[2] = biological target: Solute carrier family 12 member 5 (Homo sapiens) (UniProt Q9H2X9); experiment: retest of KCC2 transport modulation, ouabain-free – cell-based, HEK293 KCC2, thallium flux, FluoZin2, secondary assay 2, confirmation (AID 1715;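 active = thallium flux slope more than 3 SD above or below the plate's solvent-only control mean, mostly below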;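 also: raw slope with 0.1% DMSO as baseline and bumetanide as block control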); details: HEK293-KCC2, thallium flux FluoZin2 fluorescence; at 10 µM; actives lie on both sides; F/F0 rise rate, 10–20 s post-thallium
[3] = compound effects on native HEK Tl+ uptake – HEK cells, counterscreen 1, counter-screen for KCC2 modulator project, confirmation (AID 1716;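 active = thallium flux rate significantly above the same plate's solvent-only control wells, beyond their mean plus 3 SD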); details: HEK293 parental cells, thallium flux FluoZin2, ouabain; at 10 µM; baseline-ratio fluorescence slope, 10–20 s after thallium
[4] = biological target: Solute carrier family 12 member 5 (Homo sapiens) (UniProt Q9H2X9); experiment: modulation of KCC2 thallium flux in HEK cells – cell-based, ouabain, retest, confirmation (AID 1717;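 active = thallium flux slope beyond 3 SD from same-plate DMSO control mean in most replicates, usually higher, sometimes lower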;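 also: slope of initial-normalized fluorescence between seconds 10 and 20 after thallium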); details: HEK293-KCC2, thallium flux FluoZin2 fluorescence, at 10 µM, bidirectional: low = inhibitor, high = activator
[5] = native HEK Tl+ uptake effects, second counter-screen – HEK cells, counterscreen 2, counter-screen for KCC2 modulator project, confirmation (AID 1718;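 active = thallium flux slope above the same plate's solvent-control mean plus 3 SD in both duplicate wells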;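 also: run without ouabain in cells lacking the KCC2 cotransporter; slope of fluorescence scaled to its starting value between 10 and 20 s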); details: HEK293 parental, thallium flux FluoZin-2 fluorescence slope; at 10 µM
Method in brief: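 Material: parental HEK cells. Medium: HBSS, 20 mM HEPES. Reagent: thallium sulfate stimulus, 12 mM in buffer, pH 7.3. Incubation: overnight cell culture at 37 °C, 48 min dye loading, compound before thallium. Signal: FluoZin-2 fluorescence kinetics. Read-out basis: thallium influx rate. Repeats: Per-replicate slope values.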

Structure (SMILES) | normalised thallium flux (F/F0 slope) [1] | normalized thallium flux (PubChem AID 1714) | normalized thallium flux [2] | thallium flux rate (normalised fluorescence) [3] | raw Tl+ flux slope (below DMSO = inhibition, above = activation) [4] | thallium flux slope [5]
O=C(CSCc1ccccc1)N1CCc2ccccc21 | 0.00671 | 0.00485 | 0.027 | 0.0071 | 0.0219 (active) | 0.00997
C=CCNC(=S)NNC(=O)COc1c(Cl)cc(Cl)cc1Cl | 0.0146 (active) | 0.0275 (active) | 0.0376 | 0.0266 (active) | 0.03 (active) | 
COc1ccc(NC(=O)N2CCC(Cc3ccccc3)CC2)cc1 | 0.00655 | 0.00529 | 0.0303 | 0.00728 | 0.0137 (active) | 
O=C(CSC1=NCCS1)Nc1nc(-c2ccccc2)cs1 | 0.0102 | 0.00549 | 0.0253 (active) | 0.00757 | 0.0163 (active) | 0.0115
Cc1cc(C)nc(SC(C)C(=O)N/N=C/c2cccs2)n1 (stereo not given) | 0.00759 | 0.00586 | 0.0302 | 0.00741 | 0.0216 | 0.00957
COc1ccc(C(=O)NC2(C(F)(F)F)NC(=O)N(CCCc3ccccc3)C2=O)c(OC)c1OC (stereo not given) | 0.00692 | 0.00586 | 0.0307 | 0.00683 | 0.0134 (active) | 0.0109
CN(C)S(=O)(=O)c1cccc(NC(=S)N/N=C/C(=O)c2ccccc2)c1 | 0.014 (active) | 0.0308 (active) | 0.0323 | 0.0158 (active) | 0.0279 | 0.0129 (active)
N=c1oc2ccccc2cc1C(=O)N/N=C/c1ccccc1 | 0.00592 (active) | 0.00648 | 0.0291 | 0.00736 | 0.0198 (active) | 
O=C(Nc1nnc(-c2ccccc2)o1)c1cc(-c2cccs2)nc2ccccc12 | 0.0238 (active) | 0.108 (active) | 0.0377 | 0.0864 (active) | 0.0747 (active) | 0.0185 (active)
Cc1ccc(OCc2n[nH]c(=S)n2-c2ccc(C)cc2)cc1 | 0.0109 | 0.094 (active) | 0.0355 | 0.0134 (active) |  | 
NC(=O)NC(=O)CSc1nc2cc([N+](=O)[O-])ccc2n1-c1cccc(C(F)(F)F)c1 | 0.00549 | 0.0122 (active) | 0.0326 | 0.0113 (active) |  | 
COc1cccc(CNC(=O)Cc2csc(Nc3nc(=S)[nH]c4ccccc34)n2)c1 | 0.0104 | 0.0662 (active) | 0.0329 | 0.0306 (active) | 0.0519 (active) | 0.0141 (active)
Cc1c(NC(=O)CSc2cccc3cccnc23)c(=O)n(-c2ccccc2)n1C | 0.0141 (active) | 0.0374 (active) | 0.0314 | 0.0256 (active) | 0.0324 (active) | 
COC(=O)c1sccc1NC(=O)CCC1CCCC1 | 0.00664 | 0.00434 | 0.032 | 0.00709 | 0.0186 | 0.00941
C=CCNC(=S)N/N=C/c1ccc(C)s1 | 0.0134 (active) | 0.0311 (active) | 0.0287 | 0.0119 (active) | 0.0521 (active) | 
S=c1nccc(-c2cc(Cl)sc2Cl)[nH]1 | 0.00959 | 0.0101 (active) | 0.0372 | 0.0107 (active) |  | 
O=C(COC(=O)c1cc([N+](=O)[O-])ccc1NCc1ccccc1)NC1CCCCC1 | 0.00664 | 0.00478 | 0.0252 (active) | 0.00762 | 0.0168 (active) | 0.0115
O=C(Nc1nnc(C2COc3ccccc3O2)o1)c1ccc(F)cc1 (stereo not given) | 0.0197 (active) | 0.06 (active) | 0.032 | 0.0287 (active) | 0.0495 (active) | 0.0126 (active)
Cc1cccc(NC(=S)NC(=O)c2ccc(Br)o2)c1 | 0.0193 (active) | 0.142 (active) | 0.0972 (active) | 0.129 (active) | 0.124 (active) | 0.0866 (active)
O=C(NC(CC(=O)N1CCN(c2ccccc2)CC1)c1ccccc1)c1ccccc1Cl (stereo not given) | 0.00747 | 0.00528 | 0.0333 | 0.00637 | 0.019 | 0.00971
C/C(=N\NC(=S)Nc1ccc(C)cc1)c1cc2ccccc2o1 | 0.00692 | 0.0677 (active) | 0.0558 (active) | 0.0375 (active) | 0.0575 (active) | 0.0352 (active)
